To fix the notation:
B1: NELF-E aptamer (parent)
chain: CCCAACGACUGCCGAGCGAGAUUACGCUUGAGCGCCCCACUGAGGAUGCCCACGGGCGAUUGGGGCACGG

This is an account of results in the RNAGym collection of RNA variant scans (doi:10.1038/nmeth.2970).

Variants of B1 are the subject of this data set. Nature of the data set: HiTS-RAP. The conditions noted are these: with NELF-E (Drosophila). The method, boiled down:
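Kd came from weighted Hill fits to the first binding curve, with intensities normalised to sequencing intensity and averaged per sequence, keeping only fits whose variance was below 1,000,000. That curve was imaged on an Illumina GAIIx flowcell, where sequenced aptamer DNA templates with a T7 promoter and ter site had been transcribed in situ by T7 RNA polymerase and halted by GST-Tus (30 minutes, 37°C). Before each image, clusters equilibrated for 30 minutes at room temperature with NELF-E-mOrange at 0.064 to 1000 nM in HEPES binding buffer.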
As usually defined, the Kd is the equilibrium constant for the complex coming apart. As for CCCAACGACUGCCGAGCGAGAUUACGCUUGAGCGCCCCACAGAGGAUGCCCUCGGGCGAUUGGGGCACGG [U41A A52U], the Kd is 81 nM.

Consider CCCAACGACUGCCGAGCGAGAUUACGCUUGAGCGCCCCUCUGAGGAUGCCCGCGGGCGAUUGGGGCACGG [A39U A52G], for which the Kd amounted to 15.5 nM.

In the case of CCCAACGACUGCCGAGCGAGAUUACGCUUGAGCGCCCCACCGAGGAUGCCCACGGGCGAUUGGGGCACGG [U41C], the Kd stood at 68.9 nM.

Turning to CCCAACGACUGCCGAGCGAGAUUACGCUUGAGCGCCCCACAGAGGAUGCCCACGGGCGAUUGGGGCACGG [U41A], the dissociation constant (Kd) was found to be 73.7 nM.

For CCCAACGACUGCCGAGCGAGAUUACGCUUGAGCGCCCCACGGAGGAUGCCCACGGGCGAUUGGGGCACGG [U41G], the Kd was determined as 5.16 nM.

Turning to CCCAACGACUGCCGAGCGAGAUUACGCUUGAGCGCCCCACGGAGGAUGUCCACGGGCGAUUGGGGCACGG [U41G C49U], the Kd was 28 nM.

Consider CCCAACGACUGCCGAGCGAGAUUACGCUUGAGCGCCCCUGUGAGGAUGCCCACGGGCGAUUGGGGCACGG [A39U C40G], for which the Kd was 5.95 nM.

With CCCAACGACUGCCGAGCGAGAUUACGCUUGAGCGCCCCACGGAGGAUGCUCACGGGCGAUUGGGGCACGG [U41G C50U], the Kd turned out to be 13.8 nM.

For CCCAACGACUGCCGAGCGAGAUUACGCUUGAGCGCCCCGCUGAGGAUGCCCACGGGCGAUUGGGGCACGG [A39G], the Kd came to 8.97 nM.

Consider CCCAACGACUGCCGAGCGAGAUUACGCUUGAGCGCCCCUCUGAGGAUGCCCACGGGCGAUUGGGGCACGG [A39U], for which the Kd was determined as 23.5 nM.

Consider CCCAACGACUGCCGAGCGAGAUUACGCUUGAGCGCCCCCCUGAGGAUGCCCACGGGCGAUUGGGGCACGG [A39C], for which the Kd stood at 20.5 nM.

As for CCCAACGACUGCCGAGCGAGAUUACGCUUGAGUGCCCCUCUGAGGAUGCCCACGGGCGAUUGGGGCACGG [C33U A39U], the dissociation constant Kd worked out at 26.9 nM.

Take CCCAACGACUGCCGAGCGAGAUUACGCUUGAGCGCACCACUGAGGAUGCCCACGGGCGAUUGGAGCACGG [C36A G64A]: the Kd was 14.3 nM.

Take CCCAACGACUGCCGAGCGAGAUUACGCUUGAGCCGCCCACUGAGGAUGCCCACGGGCGAUUGGGGCACGG [G34C C35G]: the Kd amounted to 3.76 nM.

With CCCAACGACUGCCGAGCGAGAUUACGCUUGAGUGCCCCACUGAGGAUGCCCACAGGCGAUUGGGGCACGG [C33U G54A], the Kd was 6.14 nM.

Consider CCCAACGACUGCCGAGCGAGAUUACGCUUGAGCACCCCACUGAGGAUGCCCUCGGGCGAUUGGGGCACGG [G34A A52U], for which the Kd came to 20.7 nM.

Turning to CCCAACGACUGCCGAGCGAGAUUACGCUUGAGCGCCCCACAGAGGAUGCCCACGGGCGAUUGGGGUACGG [U41A C66U], the Kd came out at 85.7 nM.

Consider CCCAACGACUGCCGAGCGAGAUUACGCUUGAGCGCCCUGCUGAGGAUGCCCACGGGCGAUUGGGGCACGG [C38U A39G], for which the Kd amounted to 6.36 nM.

In the case of CCCAACGACUGCCGAGCGAGAUUACGCUUGAGCGCCCUACUGAGGAUGCCCACGGGCGAUUGGGGCACGG [C38U], the equilibrium dissociation constant (Kd) worked out at 7.54 nM.

Consider CCCAACGACUGCCGAGCGAGAUUACGCUUGAGCGCCCAACUGAGGAUGCCCACGGGCGAUUGGGGCACGG [C38A], for which the Kd was 31.4 nM.

In the case of CCCAACGACUGCCGAGCGAGAUUACGCUUGAGCGCCCGACUGAGGAUGCCCACGGGCGAUUGGGGCACGG [C38G], the Kd is 5.24 nM.

As to CCCAACGACUGCCGAGCGAGAUUACGCUUGAGCGCCCCACGGAGGAUGCCUACGGGCGAUUGGGGCACGG [U41G C51U], the Kd came out at 7.25 nM.

With CCCAACGACUGCCGAGCGAGAUUACGCUUGAGCGCCCCACGGGGGAUGCCCACGGGCGAUUGGGGCACGG [U41G A43G], the Kd stood at 8.31 nM.

CCCAACGACUGCCGAGCGAGAUUACGCUUGAGCGCCCCACGGUGGAUGCCCACGGGCGAUUGGGGCACGG [U41G A43U]: the Kd turned out to be 26.3 nM.

Turning to CCCAACGACUGCCGAGCGAGAUUACGCUUGAGCGCCCCUCUGAGGAUGCCCACAGGCGAUUGGGGCACGG [A39U G54A], the Kd came to 39.3 nM.

CCCAACGACUGCCGAGCGAGAUUACGCUUGAGCGCCCCAUGGAGGAUGCCCACGGGCGAUUGGGGCACGG [C40U U41G]: the Kd turned out to be 7.61 nM.

Take CCCAACGACUGCCGAGCGAGAUUACGCUUGAGCGCCCCUCAGAGGAUGCCCACGGGCGAUUGGGGCACGG [A39U U41A]: the Kd turned out to be 109 nM.

Regarding CCCAACGACUGCCGAGCGAGAUUACGCUUGAGCGCCCCUCGGAGGAUGCCCACGGGCGAUUGGGGCACGG [A39U U41G], the Kd amounted to 30.7 nM.

Take CCCAACGACUGCCGAGCGAGAUUACGCUUGAUCGCCCCACUGAGGAUGCCCACGGGCGAUUGGGGCACGG [G32U]: the Kd amounted to 5.38 nM.

For the variant CCCAACGACUGCCGAGCGAGAUUACGCUUGACCGCCCCACUGAGGAUGCCCACGGGCGAUUGGGGCACGG [G32C], the Kd was found to be 4.57 nM.

CCCAACGACUGCCGAGCGAGAUUACGCUUGAGCGCCCCACAGAGGAUGCCCACGGGCGAUUAGGGCACGG [U41A G62A]: the Kd was determined as 102 nM.

In the case of CCCAACGACUGCCGAGCGAGAUUACGCUUGAGAGCCCCACUGAGGAUGCCCACGGGCGAUUGGGGCACGG [C33A], the Kd came to 4.67 nM.

As for CCCAACGACUGCCGAGCGAGAUUACGCUUGAGUGCCCCACUGAGGAUGCCCACGGGCGAUUGGGGCACGG [C33U], the Kd was 4.92 nM.

With CCCAACGACUGCCGAGCGAGAUUACGCUUGAGGGCCCCACUGAGGAUGCCCACGGGCGAUUGGGGCACGG [C33G], the Kd was determined as 5.4 nM.

On to CCCAACGACUGCCGAGCGAGAUUACGCUUGAGCGCCCCACGGAGGAUGCCCACGGGCGGUUGGGGCACGG [U41G A59G], for which the Kd was determined as 35.1 nM.

As for CCCAACGACUGCCGAGCGAGAUUACGCUUGAGCGCCCCACGGAGGAUGCCCACGGGCGUUUGGGGCACGG [U41G A59U], the Kd was found to be 31.7 nM.

Turning to CCCAACGACUGCCGAGCGAGAUUACGCUUGAGCGCCCCGCUGAGGAUGCCCACAGGCGAUUGGGGCACGG [A39G G54A], the dissociation constant (Kd) is 23.3 nM.

Consider CCCAACGACUGCCGAGCGAGAUUACGCUUGAGCGCCCCUCUGAGGAUGCCCACGGGCGAUUGGGGUACGG [A39U C66U], for which the equilibrium dissociation constant (Kd) was 21.2 nM.

Take CCCAACGACUGCCGAGCGAGAUUACGCUUGAGCGCCCCACCGAGGAUGCCCACAGGCGAUUGGGGCACGG [U41C G54A]: the Kd is 103 nM.
